In ChEMBL document CHEMBL1123476, “Synthesis of congeners and prodrugs of the benzene maleimide photoadduct mitindomide as potential antitumor agents. 2” (J Med Chem, 1986):
Where “and” joins values, the source holds several entries; their conditions need not be identical. Identical values can stand only once.

Legend:
P388 [1] = assay: (§1) Antitumor activity in P-388 lymphocytic leukemia system at 100 mg/kg dose levels per injection.; format: functional, Mus musculus
How it was run: (§2)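 P-388 leukemia in vivo, dosed Q01D×09 (one injection daily for 9 days, mg/kg per injection). Activity is %T/C, the median lifetime of treated animals divided by that of controls, ×100. Live animals on day 4 were counted against the total (survivors day 4). Repeat tests were done independently at different times.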

P388 [2] = assay: Antitumor activity in P-388 lymphocytic leukemia system and the difference in body weight was calculated at 200 mg/kg dose levels per injection.; format: functional, Mus musculus
P388 [3] = assay: Antitumor activity in P-388 lymphocytic leukemia system and the difference in body weight was calculated at 50 mg/kg dose levels per injection.; format: functional, Mus musculus
P388 [4] = assay: Compound was tested for antitumor activity in P-388 lymphocytic leukemia system and the difference in body weight was calculated at 400 mg/kg dose levels per injection; format: functional, Mus musculus
P388 [5] = assay: (§3) Antitumor activity in P-388 lymphocytic leukemia system at 50 mg/kg dose levels per injection.; format: functional, Mus musculus; how it was run: as §2
P388 [6] = assay: Compound was tested for antitumor activity in P-388 lymphocytic leukemia system at 400 mg/kg dose levels per injection; Toxic; format: functional, organism-based; design: dose 400 mg/kg; conditions: Mus musculus; how it was run: as §2
P388 [7] = assay: as §1; format: functional, Mus musculus; remark: listed apart in the source
How it was run: (§4)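 P-388 leukemia in animals, Q01D×09 schedule: dose given daily for 9 days, in mg/kg per injection. Read-outs are survivors on day 4 (live/total animals), body-weight difference test minus control (g), and % T/C (median lifetime of treated ÷ median lifetime of controls × 100). Some compounds were tested in independent runs at different times.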

P388 [8] = assay: (§5) Antitumor activity in P-388 lymphocytic leukemia system at 200 mg/kg dose levels per injection.; format: functional, Mus musculus; how it was run: as §4
P388 [9] = assay: as §5; format: functional, Mus musculus; how it was run: as §2; remark: listed apart in the source
[10] = Solubility was determined; format: physicochemical
P388 [11] = assay: as §3; format: functional, Mus musculus; how it was run: as §4; remark: listed apart in the source
P388 [12] = assay: Compound was tested for antitumor activity in P-388 lymphocytic leukemia system at 400 mg/kg dose levels per injection; 3/6; format: functional, Mus musculus; how it was run: as §4
P388 [13] = assay: Compound was tested for antitumor activity in P-388 lymphocytic leukemia system at 200 mg/kg dose levels per injection; 5/6; format: functional, Mus musculus; how it was run: as §4
P388 [14] = assay: Antitumor activity in P-388 lymphocytic leukemia system at 25 mg/kg dose levels per injection; format: functional, Mus musculus; how it was run: as §2
P388 [15] = assay: Compound was tested for antitumor activity in P-388 lymphocytic leukemia system at 25 mg/kg dose levels per injection; 6/6; format: functional, Mus musculus; how it was run: as §4
P388 [16] = assay: Compound was tested for antitumor activity in P-388 lymphocytic leukemia system at 25 mg/kg dose levels per injection; format: functional, Mus musculus; how it was run: as §2
P388 [17] = assay: Compound was tested for antitumor activity in P-388 lymphocytic leukemia system at 100 mg/kg dose levels per injection; 5/6; format: functional, Mus musculus; how it was run: as §4
[18] = Solubility was determined; INS= less than 0.1; format: physicochemical
P388 [19] = assay: Compound was tested for antitumor activity in P-388 lymphocytic leukemia system at 200 mg/kg dose levels per injection; format: functional, Mus musculus; how it was run: as §2
P388 [20] = assay: Compound was tested for antitumor activity in P-388 lymphocytic leukemia system at 200 mg/kg dose levels per injection.; format: functional, organism-based; design: dose 200 mg/kg; conditions: Mus musculus; how it was run: as §2
P388 [21] = assay: Compound was tested for antitumor activity in P-388 lymphocytic leukemia system. at 400 mg/kg dose levels per injection; format: functional, Mus musculus; how it was run: as §2
P388 [22] = assay: Antitumor activity in P-388 lymphocytic leukemia system and the difference in body weight calculated at 100 mg/kg dose levels per injection.; format: functional, Mus musculus
P388 [23] = assay: Compound was tested for antitumor activity in P-388 lymphocytic leukemia system at 200 mg/kg dose levels per injection;6/6; format: functional, Mus musculus; how it was run: as §4
P388 [24] = assay: Compound was tested for antitumor activity in P-388 lymphocytic leukemia system at 400 mg/kg dose levels per injection; 6/6; format: functional, Mus musculus; how it was run: as §4
P388 [25] = assay: Antitumor activity in P-388 lymphocytic leukemia system and the difference in body weight was calculated at 25 mg/kg dose levels per injection.; format: functional, Mus musculus
P388 [26] = assay: Antitumor activity in P-388 lymphocytic leukemia system at 25 mg/kg dose levels per injection.; format: functional, Mus musculus; how it was run: as §4
P388 [27] = assay: Compound was tested for antitumor activity in P-388 lymphocytic leukemia system at 400 mg/kg dose levels per injection; 5/6; format: functional, Mus musculus; how it was run: as §4
P388 [28] = assay: Compound was tested for antitumor activity in P-388 lymphocytic leukemia system at 166.7 mg/kg dose levels per injection; 3/6; format: functional, Mus musculus; how it was run: as §4
P388 [29] = assay: Compound was tested for antitumor activity in P-388 lymphocytic leukemia system at 60 mg/kg dose levels per injection; format: functional, Mus musculus; how it was run: as §2
P388 [30] = assay: Compound was tested for antitumor activity in P-388 lymphocytic leukemia system at 30 mg/kg dose levels per injection; format: functional, Mus musculus; how it was run: as §2
P388 [31] = assay: Compound was tested for antitumor activity in P-388 lymphocytic leukemia system at 30 mg/kg dose levels per injection; 6/6; format: functional, Mus musculus; how it was run: as §4
P388 [32] = assay: Compound was tested for antitumor activity in P-388 lymphocytic leukemia system at 50 mg/kg dose levels per injection; 5/6; format: functional, Mus musculus; how it was run: as §4
P388 [33] = assay: Compound was tested for antitumor activity in P-388 lymphocytic leukemia system and the difference in body weight was calculated at 30 mg/kg dose levels per injection; format: functional, Mus musculus
P388 [34] = assay: Compound was tested for antitumor activity in P-388 lymphocytic leukemia system and the difference in body weight was calculated at 60 mg/kg dose levels per injection; format: functional, Mus musculus
P388 [35] = assay: Compound was tested for antitumor activity in P-388 lymphocytic leukemia system and the difference in body weight was calculated at 166.7 mg/kg dose levels per injection; format: functional, Mus musculus
P388 [36] = assay: Compound was tested for antitumor activity in P-388 lymphocytic leukemia system at 60 mg/kg dose levels per injection; 6/6; format: functional, Mus musculus; how it was run: as §4
P388 [37] = assay: Compound was tested for antitumor activity in P-388 lymphocytic leukemia system. at 400 mg/kg dose levels per injection; Toxic; format: functional, organism-based; design: dose 400 mg/kg; conditions: Mus musculus; how it was run: as §2

Compound	T/C (P388 [1]; 100 mg/kg)	Weight difference (P388 [2]; 200 mg/kg)	Weight difference (P388 [3])	Weight difference (P388 [4])	T/C (P388 [5])	Survivors at day 4 (P388 [7])	Survivors at day 4 (P388 [8])	T/C (P388 [9]; 200 mg/kg)	Survivors at day 4 (P388 [11])	Survivors at day 4 (P388 [13])	Solubility [18]	Weight difference (P388 [25])	T/C (P388 [16])	Survivors at day 4 (P388 [26])	also measured
CN1CCN(CN2C(=O)C3C4C=CC(C3C2=O)C2C(=O)N(CN3CCN(C)CC3)C(=O)C42)CC1 (centres undefined)	126% and 113%	-3.1 g and -3.6 g	0 g	-6.4 g	108%	6	6	122% and 128%	6						T/C (P388 [6]): Toxic; Solubility [10]: 2%; Survivors at day 4 (P388 [12]): 3
O=C1NC(=O)C2C3C=CC(C12)C1C(=O)NC(=O)C31 (centres undefined)					100%				6	5	Insoluble				T/C (P388 [1]): 97%; Weight difference (P388 [1]): -2.4 g; Weight difference (P388 [5]): -1.1 g; T/C (P388 [14]): 105%; Survivors at day 4 (P388 [15]): 6; T/C (P388 [9]): 92%; Weight difference (P388 [16]): -0.7 g; Survivors at day 4 (P388 [17]): 5; Weight difference (P388 [19]): -4.3 g
CCOC(=O)N1C(=O)C2C3CCC(C2C1=O)C1C2C(=O)N(C(=O)OCC)C(=O)C2C31 (centres undefined)	157% and 142%					6	6		6	5	Insoluble				Weight difference (P388 [1]; 100 mg/kg): -1.2 g and -2.2 g; T/C (P388 [20]): Toxic; T/C (P388 [5]; 50 mg/kg): 127% and 115%; Weight difference (P388 [5]; 50 mg/kg): -0.3 g and -0.4 g; T/C (P388 [14]; 25 mg/kg): 111% and 104%; Survivors at day 4 (P388 [15]): 6; T/C (P388 [9]): 222%; Weight difference (P388 [16]; 25 mg/kg): -0.5 g and -0.7 g; Weight difference (P388 [19]; 200 mg/kg): -4 g and -5.2 g
COC1=CC2C3C(=O)NC(=O)C3C1C1C3C(=O)NC(=O)C3C21 (centres undefined)		-0.3 g and -0.4 g	0 g	-2 g	99%	6	6	101% and 90%	6		Insoluble				T/C (P388 [21]): 98%; T/C (P388 [1]): 101%; Weight difference (P388 [22]): -0.3 g; Survivors at day 4 (P388 [23]): 6; Survivors at day 4 (P388 [24]): 6
CCN(CC)CN1C(=O)C2C3C=CC(C2C1=O)C1C2C(=O)N(CN(CC)CC)C(=O)C2C31 (centres undefined)	117% and 116%	-0.7 g and -0.6 g		-0.9 g		6	6	139% and 125%	6		Insoluble	0 g	103%	6	T/C (P388 [21]): 111%; Weight difference (P388 [22]; 100 mg/kg): -0.8 g and -0.4 g; Weight difference (P388 [3]; 50 mg/kg): -1 g and -0.5 g; T/C (P388 [5]; 50 mg/kg): 111% and 102%; Survivors at day 4 (P388 [27]): 5
CN1CCN(CN2C(=O)C3C4C=CC(C3C2=O)C2C3C(=O)N(CN5CCN(C)CC5)C(=O)C3C42)CC1 (centres undefined)	200% and 211%		-1.3 g		106%	6				5		-0.6 g	99%	6	Weight difference (P388 [2]): -9 g; Weight difference (P388 [22]; 100 mg/kg): -3.7 g and -4.9 g; Survivors at day 4 (P388 [28]): 3; T/C (P388 [29]): 165%; T/C (P388 [30]): 116%; Survivors at day 4 (P388 [31]): 6; Survivors at day 4 (P388 [32]): 5; Weight difference (P388 [33]): -0.2 g; Weight difference (P388 [34]): -3.1 g; Weight difference (P388 [35]): -5.1 g; Survivors at day 4 (P388 [36]): 6; Solubility [10]: 1.5%
CC(=O)OC(C(=O)O)N1C(=O)C2C3C=CC(C2C1=O)C1C2C(=O)N(C(OC(C)=O)C(=O)O)C(=O)C2C31 (centres undefined)	123% and 113%	-1.2 g and -0.5 g	-0.3 g	-5.7 g	110%	6	6	175% and 125%	6			0.2 g	103%	6	T/C (P388 [37]): Toxic; Survivors at day 4 (P388 [12]): 3
